{"source": "paper PMC10329955", "about": "(Advances in Therapy, 2023)", "key": {"[1]": {"experiment": "Tirzepatide plasma pharmacokinetics after multiple SC doses", "format": "in vivo, human", "conditions": "Chinese patients with T2D, QW SC 2.5–15.0 mg", "how_it_was_run": "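Plasma test compound concentrations were measured after once-weekly SC doses escalated from 2.5 mg by 2.5 mg every 4 weeks, to 10.0 mg or 15.0 mg. Cmax, AUC, Tmax and T½ were derived. T½ was calculated over periods both shorter and longer than the resulting T½. Patients with ≥1 dose and evaluable data were analysed.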"}, "[2]": {"test_system": "Chinese patients with type 2 diabetes", "experiment": "Immunogenicity: anti-drug antibodies", "format": "in vivo, human", "how_it_was_run": "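Randomised 5:1, double-blind, placebo-controlled. Test compound or placebo given once weekly SC, starting at 2.5 mg and rising 2.5 mg every 4 weeks to 10.0 or 15.0 mg. Frequency and percentage of patients with pre-existing and treatment-emergent ADAs were recorded. Treatment-induced meant a titer twofold/1-dilution above the minimum required dilution with no baseline ADA. Treatment-boosted meant a fourfold/2-dilution titer rise over a positive baseline.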"}, "[3]": {"conditions": "global and Japanese patient populations, single and multiple doses; cited from earlier work"}, "[4]": {"test_system": "Chinese patients with type 2 diabetes", "experiment": "Pharmacodynamics: change from baseline in HbA1c, FPG, 7-point SMBG, meal intake", "format": "in vivo, human", "conditions": "both tirzepatide groups; not apparent in placebo"}, "[5]": {"test_system": "Chinese patients with type 2 diabetes", "experiment": "Safety and tolerability", "format": "in vivo, human", "conditions": "during the study", "how_it_was_run": "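Adults aged 20–70 with T2D and BMI ≥ 23.0 kg/m2 received once-weekly SC test compound or placebo, followed by 4 weeks of follow-up. AEs were recorded on an electronic CRF with investigator-assessed relatedness. TEAEs were events arising or worsening after treatment start. Also collected: laboratory values, vital signs, ECG, injection-site reactions and hypoglycaemia (glucose ≤ 70.0 mg/dL, graded per International Hypoglycaemia Study Group). All enrolled patients were included.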"}, "[6]": {"conditions": "all 20 patients treated with tirzepatide, treatment-induced"}}, "note": "“Also recorded” adds a separate entry of the source."}
{"smiles": "CC[C@H](C)[C@H](NC(=O)[C@H](CC(C)C)NC(=O)[C@H](Cc1c[nH]c2ccccc12)NC(=O)[C@H](CCC(N)=O)NC(=O)[C@@H](NC(=O)[C@H](Cc1ccccc1)NC(=O)[C@H](C)NC(=O)[C@H](CCCCNC(=O)COCCOCCNC(=O)COCCOCCNC(=O)CC[C@H](NC(=O)CCCCCCCCCCCCCCCCCCC(=O)O)C(=O)O)NC(=O)[C@H](CCC(N)=O)NC(=O)[C@H](C)NC(=O)[C@@H](NC(=O)[C@H](CCCCN)NC(=O)[C@H](CC(=O)O)NC(=O)[C@H](CC(C)C)NC(=O)C(C)(C)NC(=O)[C@@H](NC(=O)[C@H](CO)NC(=O)[C@H](Cc1ccc(O)cc1)NC(=O)[C@H](CC(=O)O)NC(=O)[C@H](CO)NC(=O)[C@@H](NC(=O)[C@H](Cc1ccccc1)NC(=O)[C@@H](NC(=O)CNC(=O)[C@H](CCC(=O)O)NC(=O)C(C)(C)NC(=O)[C@@H](N)Cc1ccc(O)cc1)[C@@H](C)O)[C@@H](C)O)[C@@H](C)CC)[C@@H](C)CC)C(C)C)C(=O)N[C@@H](C)C(=O)NCC(=O)NCC(=O)N1CCC[C@H]1C(=O)N[C@@H](CO)C(=O)N[C@@H](CO)C(=O)NCC(=O)N[C@@H](C)C(=O)N1CCC[C@H]1C(=O)N1CCC[C@H]1C(=O)N1CCC[C@H]1C(=O)N[C@@H](CO)C(N)=O", "note": "[Tirzepatide, tirzepatide]", "values": [{"measurement": "T½, range of values across weeks and cohorts", "setting": "[1]", "value": "124 to 145", "unit": "h"}, {"measurement": "ADA-positive patients post-baseline, number", "setting": "[2]; 2.5–10.0 mg group", "value": "five"}, {"measurement": "ADA-positive patients post-baseline, number", "setting": "[2]; 2.5–15.0 mg group", "value": "three"}, {"measurement": "ADA-positive patients post-baseline, number", "setting": "[2]; [6]", "value": "Eight"}, {"measurement": "ADA-positive patients post-baseline, percentage", "setting": "[2]; [6]", "value": 40, "unit": "%"}, {"measurement": "ADAs at baseline", "setting": "[2]; baseline", "value": "No ADAs were detected"}, {"measurement": "impact of ADA-positive status on safety, PK and PD", "setting": "[2]; in vivo", "value": "no apparent impact"}, {"measurement": "median Tmax range", "setting": "[3]", "value": "24 to 48", "unit": "h"}, {"measurement": "meal intake between baseline and end of study", "setting": "[4]", "value": "trend towards a decrease"}, {"measurement": "deaths or SAEs in patients receiving tirzepatide", "setting": "[5]; both tirzepatide groups", "value": "no serious adverse events reported; also recorded: No deaths or SAEs occurred"}, {"measurement": "changes in vital signs measurements", "setting": "[5]", "value": "No clinically meaningful changes"}]}
